# Measurements published in ChEMBL document CHEMBL1123836, “Synthesis and antiviral activity of 9-[4-hydroxy-3-(hydroxymethyl)but-1-yl]purines” (J Med Chem, 1987).
# What was measured:
# [1] = test system: Vero; test: Compound was tested for antiviral activity against Herpes Simplex virus Type-1(HFEM) in vero cells; type: functional, cell-based; details: Chlorocebus sabaeus
# Outline: (§1)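 Plaque reduction in Vero cell monolayers infected with about 50 PFU of HSV-1 or HSV-2. A concentration range of compound was included in an agarose overlay and kept present throughout. Plaques were counted 3 days post-infection. IC50 is the concentration giving a plaque count 50% of untreated controls. Stocks were 10 mg/mL in Me2SO, diluted in test medium.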
# [2] = test system: Vero; test: Compound was tested for antiviral activity against Herpes Simplex virus Type-2(MS) in vero cells; type: functional, cell-based; details: Chlorocebus sabaeus; outline: as §1
# [3] = test system: MRC5; test: Compound was tested for antiviral activity against Herpes Simplexin human lung fibroblasts (MRC-5)in vero cells; type: functional
# [4] = test system: MRC5; test: Compound was tested for antiviral activity against Herpes Simplex virus Type-2(20605) in human lung fibroblasts (MRC-5); type: functional
# Outline: (§2)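 Virus yield reduction in MRC-5 cells infected at a multiplicity of about 1 PFU/cell. A concentration range of compound was added in culture medium after virus adsorption and kept present throughout. Supernatants were harvested 24 h post-infection and titrated on Vero cells. IC90 is the concentration reducing infectious yield by 90% versus untreated controls.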
# [5] = test system: MRC5; test: Compound was tested for antiviral activity against Herpes Simplex virus Type-1(HFEM) in human lung fibroblasts (MRC-5); type: functional; outline: as §2
# [6] = test system: MRC5; test: Compound was tested for antiviral activity against Herpes Simplex virus Type-1(19407) in human lung fibroblasts (MRC-5); type: functional; outline: as §2
# [7] = test system: MRC5; test: Compound was tested for antiviral activity against Herpes Simplex virus Type-1(20132) in human lung fibroblasts (MRC-5); type: functional; outline: as §2
# [8] = test system: MRC5; test: Compound was tested for antiviral activity against Herpes Simplex virus Type-2(MS) in human lung fibroblasts (MRC-5); type: functional; outline: as §2
# [9] = test system: MRC5; test: Compound was tested for antiviral activity against Herpes Simplex virus Type-2(21929) in human lung fibroblasts (MRC-5); type: functional; outline: as §2
# [10] = test system: MRC5; test: Compound was tested for antiviral activity against Herpes Simplex virus Type-1(18189) in human lung fibroblasts (MRC-5); type: functional; outline: as §2
# [11] = test system: MRC5; test: compound was tested for antiviral activity against Herpes Simplex virus Type-1(19407) in human lung fibroblasts (MRC-5); type: functional; outline: as §2
# [12] = test system: MRC5; test: compound was tested for antiviral activity against Herpes Simplex virus Type-1(18189) in human lung fibroblasts (MRC-5); type: functional; outline: as §2
# [13] = test system: MRC5; test: compound was tested for antiviral activity against Herpes Simplex virus Type-1(20132) in human lung fibroblasts (MRC-5); type: functional; outline: as §2
# [14] = test system: MRC5; test: compound was tested for antiviral activity against Herpes Simplex virus Type-2(MS) in human lung fibroblasts (MRC-5); type: functional; outline: as §2
# [15] = test system: MRC5; test: compound was tested for antiviral activity against Herpes Simplex virus Type-1(HFEM) in human lung fibroblasts (MRC-5); type: functional; outline: as §2
# [16] = test system: MRC5; test: compound was tested for antiviral activity against Herpes Simplex virus Type-2(20605) in human lung fibroblasts (MRC-5); type: functional; outline: as §2
# [17] = test system: MRC5; test: compound was tested for antiviral activity against Herpes Simplex virus Type-2(17409) in human lung fibroblasts (MRC-5); type: functional; outline: as §2
# [18] = test system: MRC5; test: compound was tested for antiviral activity against Herpes Simplex virus Type-2(21929) in human lung fibroblasts (MRC-5); type: functional; outline: as §2
SMILES,IC50 [1],IC50 [2],further results
Nc1nc(O)c2ncn(CCC(CC(=O)O)CC(=O)O)c2n1,5.8 µM,10 µM,–
CCCCCOC(=O)CC(CCn1cnc2c(O)nc(N)nc21)CC(=O)OCCCCC,4.2 µM,3.6 µM,–
CCCCCOC(=O)CC(CO)CCn1cnc2c(O)nc(N)nc21 (configuration not stated),6 µM,15 µM,–
Nc1nc2c(ncn2COCCO)c(=O)[nH]1 [ACYCLOVIR],3.8 µM,2.5 µM,IC90 [3]: 0.7 µM; IC90 [4]: 0.3 µM; IC90 [5]: 4.8 µM; IC90 [6]: 1.4 µM; IC90 [7]: 0.9 µM; IC90 [8]: 1.2 µM; IC90 [9]: 0.9 µM; IC90 [10]: 0.7 µM
COc1nc(N)nc2c1ncn2CCC(CO)CO,> 250 µM,236 µM,–
COC(=O)CC(CO)CCn1cnc2c(O)nc(N)nc21 (configuration not stated),81 µM,31 µM,–
Nc1nc(O)c2ncn(CCC(CO)CO)c2n1 [PENCICLOVIR],6.4 µM,6.4 µM,IC90 [11]: 0.6 µM; IC90 [12]: 0.5 µM; IC90 [13]: 0.6 µM; IC90 [14]: 1.1 µM; IC90 [15]: 1.3 µM; IC90 [16]: 0.8 µM; IC90 [17]: 0.9 µM; IC90 [18]: 0.9 µM
CCCCCCCCCCCCCCCOC(=O)CC(CO)CCn1cnc2c(O)nc(N)nc21 (configuration not stated),33 µM,128 µM,–
